An excerpt weighted towards active compounds, which were near 2.9% of everything screened.
UBC13 polyUb – inhibitors of human UBC13 polyubiquitin chain formation; inhibition, % at 20 µM; AID 485273; 330,000 tested, 0.47% active; TR-FRET; in the data active = inhibition above about 45%, passing the limit was not always enough
PfG6PD inh – PfG6PD (Plasmodium falciparum) enzyme inhibition; 350,000 tested, 0.78% active; PfGluPho enzyme, NADPH resazurin-diaphorase fluorescence; AID 504690; inhibition, % at 20 µM;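 active = inhibition reaching at least a set limit at 20 µM in the primary screen, cut at about 59% in these data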
Apaf-1 inh – inhibitors of human Apaf-1 apoptosome; reconstituted apoptosome caspase-3 activity, DEVD-Rh110 fluorescence; inhibition, % at 20 µM; 330,000 tested, 0.71% active; active = inhibition of at least 40% at 20 µM
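Assay system: Apoptosome proteins | Medium: pH 7.5 Hepes buffer with CHAPS, BSA, DTT | Also added: Cytochrome c and DEVD-Rh110 substrate | Times: 30 min plus 50 min, RT | Detection: Rhodamine 110 fluorescence at Ex 480/Em 540 nm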
PfM18AAP inh – blocks P. falciparum M18 aspartyl aminopeptidase; recombinant PfM18AAP, H-Glu-NHMec fluorogenic cleavage; inhibition, % at 7.35 µM; 290,000 tested, 1.2% active; AID 1822;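 active = inhibition above the campaign mean inhibition over all tested compounds plus 3 SD, cut at about 28% in these data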
ZTA DNA inh – ZTA (EBV) inhibition in EBNA-1 counter-screen | AID 2234 | 320,000 tested, 0.15% active | ZTA-DNA binding, fluorescence polarization | inhibition, % at 11 µM; in the data active = inhibition above about 33%
EBNA-1 inhibitor – blocks EBNA-1 binding to DNA. EBNA-1 DNA binding, fluorescence polarization. inhibition, % at 14.8 µM. 300,000 tested, 0.34% active. AID 1950; in the data active = inhibition above about 28%
A number is an active result; 0 = inactive; - = no result shown.

SMILES	UBC13 polyUb	PfG6PD inh	Apaf-1 inh	PfM18AAP inh	ZTA DNA inh	EBNA-1 inhibitor
CCOC(=O)COc1ccccc1/C=C\[N+](=O)[O-]	-	0	-	32	0	0
CC(C)(C)C(=O)[C@@H]1[C@@H]2C(=O)N(c3ccc4c(c3)OCCO4)C(=O)[C@@H]2C2c3ccccc3C=CN21 (stereo partly specified)	0	0	62	0	0	0
CCN1CCc2c(sc(NC(=O)Cc3ccccc3)c2C(N)=O)C1	0	0	0	0	0	0
COc1ccc(NC(=O)CN(c2ccccc2)S(=O)(=O)c2ccccc2)c(OC)c1	0	0	0	0	0	0
CSc1nc2c(c(=O)[nH]c(=O)n2C)n1Cc1ccc(Cl)cc1	0	65	0	0	0	0
Cc1ccc(C)n1-c1ccc(C(=O)O)cc1	0	-	0	0	50	0
CC(/C=N/NC(=O)Cc1cc(=O)[nH][nH]1)=C\c1ccccc1	0	0	60	0	0	0
COc1ccc([C@H]2C[C@H](n3cc(-c4ccc(F)cc4)nn3)[C@@H](O)CN2CC2CCCCC2)cc1	-	0	-	-	-	-
NCCc1nc(-c2ccccc2)cs1	0	0	0	0	0	0
CC1(OC(=O)c2cnc3ccccc3n2)C(=O)C=C2C=C(C3CC3)OC=C2C1=O (stereo unspecified)	0	-	0	-	48	28
COc1cccc(/C=N/Nc2cc(Cl)nc(C)n2)c1O	0	0	0	29	0	0
Cc1cc(NC(=O)CSc2ccc(Cl)cc2)no1	0	0	0	0	0	0
Cc1nn(C)cc1C(=O)NNC(=S)Nc1ccccc1	0	0	0	0	0	0
Cc1cc(-c2c(C(=O)N3CCOCC3)c(C)nn2-c2ccccc2)no1	0	0	0	0	0	0
Nc1nccc(-c2ccc(-n3cccc3)cc2)n1	0	0	0	0	0	0
CC(Sc1nnc(-c2cccnc2)n1N)C(=O)NCCC1=CCCCC1 (stereo unspecified)	0	0	0	-	-	-
COc1ccc(COC(=O)CCCN=C2NS(=O)(=O)c3ccccc32)cc1F	-	0	-	-	-	-
COc1ccc(S(=O)(=O)N2CCN(Cc3cc(=O)n4ccccc4n3)CC2)cc1	0	0	0	-	0	-
COc1ccccc1/C=C(/CC(=O)NCc1ccc2c(c1)OCO2)c1nc2ccccc2s1	0	0	0	0	0	36
CC(=O)c1cccc(NC(=O)CSc2ncc(C(=O)Nc3ccccc3)c(=O)n2C)c1	73	0	0	-	0	0
O=C(CCN1C(=O)NC2(CCCC2)C1=O)Nc1ccc(-c2nc3ccccc3s2)cc1	0	0	0	-	0	-
O=C(CSc1ccc(Br)cc1)NC1CCS(=O)(=O)C1 (stereo unspecified)	0	0	0	-	0	0
CCC(CC)C1C(C#N)=C(N)SC(N)=C1C#N	0	0	0	31	0	0
CN(C(=O)c1cccc(NC(=O)Cc2ccc(NC(=O)C3CCN(C(=O)c4ccccc4)CC3)cc2)c1)C1CCCCC1	-	0	-	-	-	-
O=c1cc(C(F)(F)F)[nH]c(=S)n1-c1ccccc1	0	0	0	30	0	0
SMILES	UBC13 polyUb	PfG6PD inh	Apaf-1 inh	PfM18AAP inh	ZTA DNA inh	EBNA-1 inhibitor
c1cc2c3c(cccc3c1)C(N1CCCCC1)=N2	0	0	91	0	0	0
CC1=CC(=O)C(C(C)C)=CC1=NC(=O)c1ccc(C)cc1	0	93	0	0	0	0
Cc1sc2c3ccsc3ccc2[n+]1C	0	0	0	30	0	0
COc1ccc(CNC(=O)Nc2cc(C)ccc2C)cc1	0	0	0	0	0	0
Oc1ccccc1C(=S)N1CCN(c2cccc(Cl)c2)CC1	0	0	0	30	0	0
Cc1ccc(-n2ncc3c2CCCC3NC(=O)c2ocnc2C)cc1C (stereo unspecified)	0	0	0	0	0	0
Cc1[nH]c2ccccc2c1C=NNC(=O)c1cc(-c2cccnc2)nc2ccccc12	0	0	0	-	-	-
c1ccc(N2CCN(c3nc(-c4ccccn4)nc4ccccc34)CC2)cc1	0	0	0	0	0	0
CC(=O)SC(C[N+](=O)[O-])c1cn(C(C)=O)c2ccccc12 (stereo unspecified)	0	62.6	0	0	0	0
Cc1cc[n+](-c2[nH]c(=O)sc2/C=N/NC([S-])=Nc2ccccc2)cc1	0	0	0	31	0	0
CC(=O)Nc1ccc(NC(=O)C2CCN(C(=O)C3CC(=O)N(c4ccc(C)cc4)C3)CC2)cc1 (stereo unspecified)	0	0	0	0	0	0
